# From PubChem BioAssay
# HCV NS3 hel inh – blocks Hepatitis C virus NS3 helicase unwinding; 290,000 tested, 0.56% active; NS3 helicase DNA unwinding, Cy5 molecular beacon fluorescence; inhibition, % at 10.9 µM; AID 1800;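 active = inhibition above the mean of all tested compounds plus 3 SD, set per campaign, cut at about 35% in these data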;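 note: 0% = DMSO wells and 100% = thioflavine S control wells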
#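 assay system = NS3 helicase fragment of HCV | buffer or medium = MOPS pH 6.5, MgCl2, DTT, Tween20, BSA | timing = 60 min unwinding reaction at 25 °C after ATP addition | signal = Cy5 beacon fluorescence read at start and 1 h | read-out basis = % inhibition of unwinding | control set = low DMSO, high thioflavine S at 110 µM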
# p-CIP stab down – compounds decreasing mouse p/CIP protein stability; Q05BA5; F442A p/CIP-EGFP cells, EGFP fluorescence, 16 h; decrease of EGFP signal, % at 10 µM; 290,000 tested, 0.01% active;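 active = EGFP signal decrease of at least 30% at 10 µM or well 3 SD below plate mean, unless failing retest; inactive = the rest, including hits failing retest or dose response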
# FID counter – counter-screen for HCV NS3 helicase inhibitors: DNA intercalator displacement; DNA fluorescent intercalator displacement, fluorescence; inhibition, % at 7.9 µM; 290,000 tested, 0.17% active; in the data active = inhibition above about 37%;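 note: 0% = vehicle and 100% = reference compound; higher means more ethidium bromide displaced from hairpin DNA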
# core dimer inh – blocks dimerization of HCV core protein; TR-FRET GST/Flag-core106 dimerization, 1536-well; 300,000 tested, 0.33% active; AID 1899; inhibition, % at 5 µM;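 active = inhibition above the mean of all tested compounds plus 3 SD, set per screening campaign, cut at about 45% in these data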
#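 test system = GST/Flag-tagged HCV core106 proteins | probe or stimulus = Eu donor and XL665 acceptor anti-tag antibodies | times = compound-protein-antibody incubation 4 h at 22.5 °C | signal = TR-FRET, excitation 340 nm, emission 617 and 671 nm | measure = percent inhibition of core106 dimerization signal | controls = wells lacking GST-core106 and wells with excess unlabelled core106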
# GPR7 antag – human neuropeptides B/W receptor 1 antagonism; P48145; GPR7-expressing cells, fluorescence antagonist assay; inhibition, % at 4.4 µM; 290,000 tested, 1.1% active; AID 1861; in the data active = inhibition above about 16%, passing the limit was not always enough;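 note: cells stimulated with the agonist NPW; 0% = agonist with vehicle and 100% = vehicle without agonist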
# GPR7 antag cf – confirmation of human GPR7 antagonists. shares compounds with GPR7 antag. GPR7-expressing cells, calcium fluorescence antagonist mode. inhibition, % at 4.4 µM. 2,400 tested, 52% active; in the data active = inhibition above about 24%;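 note: stimulated with the GPR7 agonist NPW; 0% = agonist plus vehicle and 100% = vehicle alone without agonist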
# MCHR1 antagonist – counter-screen for GPR7 antagonists: antagonists of human MCHR1 | shares compounds with GPR7 antag | MCHR1-expressing cells, fluorescence antagonist assay | inhibition, % at 4.4 µM | 2,400 tested, 62% active; in the data active = inhibition above about 22%;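 note: 0% = vehicle with agonist and 100% = vehicle without agonist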
# An asterisk follows results filed as active; . = no result shown. Sampled rows, rich in hits. Any-hit rate of the full collection: about 1.9%.
SMILES,HCV NS3 hel inh,p-CIP stab down,FID counter,core dimer inh,GPR7 antag,GPR7 antag cf,MCHR1 antagonist
C=CCn1c(SCC(=O)N(CCO)CCO)nc2sc3c(c2c1=O)CCC3,7,-3,-11,-10,-5,.,.
COc1ccccc1N(C(=O)CNC(=O)c1ccco1)C(C(=O)NC1CCCC1)c1ccco1 (configuration not stated),4,7,-30,-6,24*,14,8
CC1CCCN(C(=O)CSc2ncccn2)C1 (configuration not stated),-4,2,-5,-5,-6,.,.
O=c1c(-c2ccccc2)c(O)c2cccc3c2n1CCC3,0,14,-4,-1,-4,.,.
COc1cccc(CNCc2ccc(OC)cc2OC)c1,-10,2,12,-12,-7,.,.
COC(=O)c1cc(S(=O)(=O)N2CCN(c3ccc([N+](=O)[O-])cc3)CC2)c[nH]1,-1,1,24,8,32*,9,1
CCOC(=O)c1ccc(NC(=O)COc2ccccc2CNCCc2ccccc2)cc1,-69,10,34,3,31*,47*,73*
COc1ccc(Nc2sc(C(=O)Nc3cccc(Cl)c3)c(N)c2C(=O)Nc2ccccc2OC)cc1,17,-5,-15,36,50*,77*,86*
CCc1nnc(NS(=O)(=O)c2ccc(N/C=C/C(=O)c3ccc(OC)cc3)cc2)s1,22,-3,-29,18,4,.,.
CN(C(=O)CS(=O)(=O)c1cn(CC(=O)N2CCCCC2)c2ccccc12)c1ccccc1,0,-3,-49,-2,-26,.,.
CS(=O)(=O)N(Cc1ccccc1)c1ccc(C(=O)N2CCN(c3cccc(Cl)c3)CC2)cc1,-22,2,-35,11,24*,36*,70*
O=C(CN1C(=O)COc2ccccc21)N1CCOCC1,15,8,7,4,32*,-3,-1
O=C(Nc1ccccc1)Nc1ccc(Br)c(Cl)c1,5,2,6,6,29*,50*,57*
C=CCn1c(=O)c2ccccc2n2c(SCC(=O)NCC)nnc12,3,-1,-8,0,-15,.,.
CCC1Oc2ccc(C)cc2N(CC(=O)NC2CCCCC2)C1=O (configuration not stated),-2,17,-29,-20,32*,20,16
Cc1ccc(S(=O)(=O)NCC(c2ccccc2)N2CCN(c3ccc(F)cc3)CC2)cc1 (configuration not stated),-6,-5,-21,.,-16,.,.
COc1ccc(-c2nc3ccc([N+](=O)[O-])cc3[nH]2)cc1,-2,-9,12,-1,11,.,.
COc1ccc(N(C)S(=O)(=O)c2cccc(C(=O)NC3CCCCC3C)c2)cc1 (configuration not stated),-4,-12,-37,5,43*,42*,39*
COc1ccc(OCC(O)Cn2c(=N)n(CCN3CCCCC3)c3ccccc32)cc1 (configuration not stated),-58,-11,31,-5,29*,14,23*
CCOc1ccc(NC(=O)Nc2nc(SCC)ns2)cc1,-14,-11,-11,-7,25*,33*,66*
CNc1nc(C)c(C(=O)OCc2ccccc2)s1,-9,1,-11,-2,-16,.,.
COc1ccc(-c2c(C)c3cc(O)ccc3oc2=O)cc1OC,29,3,-3,6,25*,3,-6
O=C(Nc1ccc(Cl)cc1)C1CC(=O)n2c(nc3ccccc32)N1 (configuration not stated),13,-2,-1,1,23*,-9,2
CC(C)CNC(=O)COc1ncnc2sccc12,0,0,2,9,-7,.,.
CC(C)COc1ccc(C(=O)NC(CC(C)C)C(=O)O)cc1 (configuration not stated),4,-4,-16,1,4,.,.
SMILES,HCV NS3 hel inh,p-CIP stab down,FID counter,core dimer inh,GPR7 antag,GPR7 antag cf,MCHR1 antagonist
Cc1cc(NC(=O)NCc2ccccc2)c(=O)n(Cc2ccccc2F)c1,-1,-10,-20,17,-18,.,.
COc1ccccc1CCCNC(=O)C1CCC(=O)N(CCc2cccc(F)c2)C1 (configuration not stated),-3,-4,-52,-8,10,.,.
CCc1ccc(/C=C2/C(=O)N(C)C(=S)N2CC(=O)OC)s1,-5,-6,-3,-1,27*,2,13
CCOc1ccc(-n2c(SCc3nc(-c4ccc(C)cc4)no3)nnc2-c2ccncc2)cc1,-8,2,-35,7,37*,29*,31*
Cc1cc(NC(=O)c2ccc(Br)c([N+](=O)[O-])c2)no1,-13,-14,4,3,22*,0,4
COc1cc(NS(=O)(=O)c2cc3[nH]c(=O)c(=O)[nH]c3cc2C)cc(OC)c1OC,13,6,-2,12,43*,4,5
CCCCNC(=O)CCC(=O)N1CCN(C(c2ccccc2)c2ccccc2)CC1,-6,-5,-41,13,-3,.,.
O=C(CSCC(=O)NC1CC1)Nc1ccccc1,6,-10,-4,7,-9,.,.
Cc1ccc(OCC(=O)NCCCNC(=O)c2ccncc2)cc1C,-11,-14,-18,-4,-12,.,.
CCN1C(=O)C(CC(=O)Nc2ccc(F)cc2)N(CCCN2CCN(c3ccc(F)cc3)CC2)C1=S (configuration not stated),-87,-5,30,-14,33*,29*,62*
Cc1cccn2c(=O)c3cc(S(=O)(=O)c4ccccc4)c(=N)n(Cc4ccco4)c3nc12,0,3,0,26,-1,.,.
Cc1occc1C(=O)Nc1cccc(C(F)(F)F)c1,3,-1,-5,0,-10,.,.
CCOC(=O)N1CCN(c2nc(-c3ccccc3)c3ccccc3n2)CC1,-15,-4,-37,-1,10,.,.
O=C(CSc1ccccc1F)NC(=O)NCc1ccco1,31,15,-2,23,-2,.,.
Cc1ncc([N+](=O)[O-])n1CC(=O)Nc1cccc(C(F)(F)F)c1,3,-13,3,-3,-11,.,.
CCN1CCN(c2ccc(S(=O)(=O)N3CCCCC3)cc2NC(=O)c2sccc2C)CC1,.,.,.,-3,.,.,.
COc1ccc(C2=NN(c3ccccc3)C(=O)/C2=C\c2ccc(O)c(OC)c2)cc1,7,1,-8,13,30*,1,26*
